Experimental data as given in PubChem BioAssay.
Active and inactive are the calls of the source.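 The calls were made as follows, unless noted: active = fluorescence slope higher than the sample average by over 3 SD (cut at about -0.22 in these data, passing the limit was not always enough); inactive = the rest.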

Assays:
[1] = inhibitors of TNFa-induced NFkB p65 translocation, primary screen, imaging, HUVEC, MLSMR starter and 10KST1 sets (AID 438;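 active = inhibition above 20% together with a positive visual image hit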;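 also: compound added about 3h40 before a 20 min TNFalpha stimulation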;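 as to inhibition: signal is the nuclear over cytoplasmic p65 intensity ratio per well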); conditions: HUVEC TNFa-induced p65 nuclear translocation; cell count: measured here: nuclei count (cytotoxicity indicator), at 2.08 µM; inhibition: at 2 µM, stronger effect = higher value, 0% TNFa-plus-vehicle, 100% no-TNFa wells
[2] = reduction of polyQ htt aggregates in cells – imaging, exon1htt(103Q)mCFP cells, high-content imaging, primary screen (AID 483;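 active = visual image review flags a hit and inhibition of aggregation exceeds 20%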;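 also: compound exposure lasted 3 days before fixation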;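 as to nuclei count: percent of the per-plate median nuclei count of sample wells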); conditions: exon1htt(103Q)mCFP cell line, aggregate imaging, at 2 µM; inhibition of aggregation: stronger effect = higher value; nuclei count: measured here: cell count, toxicity
[3] = endothelial E-selectin expression blockers – imaging, HUVEC, immunofluorescence, MLSMR starter and 10KST1 sets, primary screen (AID 487;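 active = visually confirmed hit in the image check and inhibition above 20%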;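 as to inhibition: signal is fraction of cell area covered by stained E-selectin grains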;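 as to nuclei count: 100% = median nuclei count of all wells on the same plate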); conditions: HUVEC TNFalpha-induced E-selectin immunofluorescence imaging, at 2 µM; inhibition: stronger effect = higher value; nuclei count: measured here: cell number, toxicity
[4] = biological target: Voltage-gated potassium channel subunit beta-2 (Rattus norvegicus) (UniProt P62483); experiment: inhibitors of rat Kvbeta2 reductase activity – biochemical, NADPH fluorescence, primary screen (AID 622); conditions: recombinant KvBeta, 4-cyanobenzaldehyde reduction, at 10 µM, stronger effect = higher value;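 also: slope of raw intensity against log time taken from 70 to 1610 s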
[5] = biological target: Voltage-gated potassium channel subunit beta-2 (Rattus norvegicus) (UniProt P62483); experiment: enhancers of rat Kvbeta2 NADPH turnover – biochemical, NADPH fluorescence, primary screen (AID 623;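 active = NADPH fluorescence slope more negative than the mean of all samples by about 3 SD, 99.7% confidence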;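 also: fluorescence intensity change per second fitted from 20 to 320 s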); conditions: Recombinant KvBeta, NADPH fluorescence decrease slope, 10 min; at 10 µM; stronger effect = lower value
[6] = biological target: Muscarinic acetylcholine receptor M4 (Homo sapiens) (UniProt P08173); experiment: M4-linked GIRK flux change, two-sided – cell-based, HEK293 M4/GIRK, thallium flux, BTC-AM, M4 allosteric agonist project, primary screen (AID 625;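 active = fluorescence slope after compound addition differing from the mean of all tested samples at 99.7% confidence, mostly higher but some lower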;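 also: thallium influx through GIRK channels coupled to M4 in HEK293 cells with BTC-AM dye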); conditions: at 10 µM, actives lie on both sides
Outline: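 Material: HEK293 cells with M4 receptor and GIRK channels; Times: cells overnight at 37 °C, BTC-AM loading 1 h, reads 2 min total; Technique: kinetic BTC-AM fluorescence sampled at 1 Hz, 10 s pre-addition baseline; Read-out basis: slope over 15–24 s of trace normalized to starting intensity; Controls: carbachol positive, DMSO negative.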

[7] = blockers of RIG-like receptor reporter activation – cell-based, Sendai virus stimulus, luciferase, 10K MLSCN set, TLR/RLR signaling modifier project, primary screen (AID 602276;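 active = inhibition at or above 50% at 10 µM; inactive = inhibition below 50%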;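 also: firefly luciferase from ISG56 promoter only with Renilla not read in this screen; 0% = Sendai virus plus DMSO and 100% = medium plus DMSO without virus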); conditions: HEK293 RL24 IRF3 luciferase reporter, at 10 µM, stronger effect = higher value
[8] = TLR3 IRF3 reporter activation blockers – cell-based, poly I:C stimulus, luciferase, 10K MLSCN set, primary screen (AID 602277;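 active = inhibition of the reporter signal at or above 50%; inactive = inhibition below 50%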); conditions: HEK293-TLR3 RL24 IRF3 luciferase reporter, at 10 µM, stronger effect = higher value

Chain of Muscarinic acetylcholine receptor M4 (Homo sapiens) (P08173 whole entry, looked up): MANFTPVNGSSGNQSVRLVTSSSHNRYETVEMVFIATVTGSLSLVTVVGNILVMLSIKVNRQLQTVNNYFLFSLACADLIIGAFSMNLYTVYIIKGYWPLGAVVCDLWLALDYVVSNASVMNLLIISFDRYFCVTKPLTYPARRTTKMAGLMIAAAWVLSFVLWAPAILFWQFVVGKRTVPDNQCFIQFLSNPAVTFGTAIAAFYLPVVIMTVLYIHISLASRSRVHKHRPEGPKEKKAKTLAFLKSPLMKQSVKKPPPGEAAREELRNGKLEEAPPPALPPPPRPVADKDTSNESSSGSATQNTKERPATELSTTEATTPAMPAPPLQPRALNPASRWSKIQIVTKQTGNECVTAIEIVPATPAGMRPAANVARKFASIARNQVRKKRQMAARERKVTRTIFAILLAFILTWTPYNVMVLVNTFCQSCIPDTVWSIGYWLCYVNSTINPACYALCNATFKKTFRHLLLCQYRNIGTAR
Chain of Voltage-gated potassium channel subunit beta-2 (Rattus norvegicus) (P62483 whole entry, looked up): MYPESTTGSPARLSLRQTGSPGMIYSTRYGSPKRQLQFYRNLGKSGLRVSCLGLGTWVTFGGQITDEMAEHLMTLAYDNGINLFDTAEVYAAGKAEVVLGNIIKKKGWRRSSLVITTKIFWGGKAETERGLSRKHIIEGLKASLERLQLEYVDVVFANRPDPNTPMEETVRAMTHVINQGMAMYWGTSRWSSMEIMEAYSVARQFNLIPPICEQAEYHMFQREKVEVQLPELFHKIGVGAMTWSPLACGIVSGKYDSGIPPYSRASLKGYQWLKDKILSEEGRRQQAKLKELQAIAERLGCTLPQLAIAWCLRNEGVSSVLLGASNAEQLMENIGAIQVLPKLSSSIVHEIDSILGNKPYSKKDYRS

SMILES | cell count [1] | inhibition [1] | inhibition of aggregation [2] | nuclei count [2] | inhibition [3] | nuclei count [3] | fluorescence slope [4] | NADPH fluorescence slope [5] | fluorescence slope [6] | inhibition [7] | inhibition [8]
CCOC(=O)c1cccc(NC(=O)CCn2nnc3ccccc32)c1 | 341 | 1.2% (inactive) | 4.8% (inactive) | 112% | -4.7% (inactive) | 118% | -0.457 (inactive) | -2.8e-05 (inactive) | 0.00454 (inactive) | 18.4% (inactive) | 8.84% (inactive)
Cc1nc2ccccc2c(=O)n1/N=C/c1ccncc1 | 644 | -6.3% (inactive) | -10.1% (inactive) | 109% | -2.9% (inactive) | 92.1% | -0.526 (inactive) | -3.4e-05 (inactive) | 0.00441 (inactive) | -4.49% (inactive) | 4.48% (inactive)
CCC(=O)Oc1ccc2c(C)cc(=O)oc2c1C | 328 | 3.4% (inactive) | -23.4% (inactive) | 98.2% | -42.2% (inactive) | 108% | -0.554 (inactive) | -4.5e-05 (inactive) | 0.00649 (inactive) | 10.7% (inactive) | -2.94% (inactive)
COc1cccc(CNC(=O)C2CCN(c3cnccn3)CC2)c1 | 399 | -8.4% (inactive) | 17.9% (inactive) | 98.8% | -82.7% (inactive) | 86.8% | -0.548 (inactive) | 5.8e-06 (inactive) | 0.00424 (inactive) | 18.8% (inactive) | 18.1% (inactive)
COc1cc(=O)[nH]c(SCc2c(F)c(F)c(F)c(F)c2F)n1 | 546 | 2.2% (inactive) | 6.7% (inactive) | 87.6% | -11.4% (inactive) | 104% | -0.436 (inactive) | -4e-05 (inactive) | 0.00944 (inactive) | -4.06% (inactive) | 22.3% (inactive)
CC(=O)NC1(c2nnnn2CCOC(=O)Nc2ccc(Cl)cc2)CCCCC1 | 559 | -12.5% (inactive) | 2.9% (inactive) | 84.6% | -23.9% (inactive) | 91.3% | -0.513 (inactive) | -0.000175 (inactive) | 0.0035 (inactive) | 9.27% (inactive) | 8.82% (inactive)
COc1ccc(-c2cc3nc4n(c(=O)c3s2)CCC4)cc1 | 433 | 3% (inactive) | 4.8% (inactive) | 88.6% | -96.4% (inactive) | 139% | -0.467 (inactive) | -3.4e-05 (inactive) | 0.0055 (inactive) | 12.2% (inactive) | -34.7% (inactive)
O=S(=O)(Nc1cccc2ncccc12)c1cccs1 | 469 | -38% (inactive) | -0.2% (inactive) | 67.2% | 39.3% (inactive) | 23.8% | -0.486 (inactive) | 2.1e-05 (inactive) | 0.0108 (active) | -7.18% (inactive) | -3.78% (inactive)
COc1ccc(NCc2nnc(SCC(=O)Nc3cc(C)cc(C)c3)o2)cc1 | 396 | -1.1% (inactive) | 8.7% (inactive) | 101% | 36.7% (inactive) | 79.5% | -0.4 (inactive) | -0.000139 (inactive) | 0.00688 (inactive) | 11% (inactive) | 22.6% (inactive)
CCn1c(Cc2ccccc2)nnc1SCC(=O)Nc1nc2ccccc2s1 | 741 | -0.5% (inactive) | -25.5% (inactive) | 115% | -24.9% (inactive) | 97.6% | -0.469 (inactive) | -4.8e-05 (inactive) | 0.00499 (inactive) | 18.4% (inactive) | 17.4% (inactive)
S=c1[nH]c2ccc(Cl)cc2[nH]1 | 457 | -3.8% (inactive) | -4% (inactive) | 91.1% | -78.7% (inactive) | 110% | -0.449 (inactive) | -3.7e-05 (inactive) | 0.00564 (inactive) | 21.3% (inactive) | 33.3% (inactive)
CCOC(=O)c1cccc(NC(=O)CSc2nc3ccccc3c(=O)n2CC)c1 | 360 | 4.2% (inactive) | 7.7% (inactive) | 98.9% | -1.3% (inactive) | 104% | -0.465 (inactive) | 2.3e-05 (inactive) | 0.00728 (inactive) | 9.39% (inactive) | 18.3% (inactive)
CCOC(=O)N1CCN(C(=O)c2ccc3c(=O)n(CCc4ccccc4)c(=O)[nH]c3c2)CC1 | 784 | -7.8% (inactive) | 5.4% (inactive) | 111% | -60% (inactive) | 115% | -0.307 (inactive) | 4.7e-06 (inactive) | 0.00774 (inactive) | -16.4% (inactive) | -40% (inactive)
Cc1cc(NC(=O)CCC(=O)N(CCc2ccccc2)C(C(=O)NC2CCCC2)c2ccco2)no1 (stereo not drawn) | 592 | -7.5% (inactive) | -11.5% (inactive) | 102% | 6.8% (inactive) | 101% | -0.483 (inactive) | 0.000137 (inactive) | 0.00558 (inactive) | 4.62% (inactive) | 19.1% (inactive)
Nc1nc(N)nc(-c2ccccc2)n1 | 402 | 6% (inactive) | 12% (inactive) | 91.3% | 22.3% (inactive) | 102% | -0.599 (inactive) | -3.3e-05 (inactive) | 0.00335 (inactive) | 13.8% (inactive) | 13.5% (inactive)
CCn1c(C)nc2cc(C(=O)OC(C(F)(F)C(F)F)C(F)(F)C(F)F)ccc21 | 358 | 6% (inactive) | 12.2% (inactive) | 91.2% | -20.9% (inactive) | 93.6% | -0.557 (inactive) | -2.6e-05 (inactive) | 0.00666 (inactive) | 7.52% (inactive) | -180% (inactive)
C/C(NC1CCCC1)=C(/C#N)C(N)=O | 396 | -23.5% (inactive) | -0.6% (inactive) | 108% | -38.9% (inactive) | 144% | -0.583 (inactive) | -2.4e-05 (inactive) | 0.00436 (inactive) | 16.9% (inactive) | 22.8% (inactive)
CC(=O)Nc1cccc(NC(=O)CSc2nnnn2C)c1 | 754 | -2.1% (inactive) | -16.5% (inactive) | 104% | -135% (inactive) | 131% | -0.481 (inactive) | -5.6e-05 (inactive) | 0.00501 (inactive) | 21.2% (inactive) | 13.5% (inactive)
CC(=O)c1c(C)[nH]c(C(=O)NC2=NCCS2)c1C | 459 | -9.6% (inactive) | 15.8% (inactive) | 61.1% | 23.6% (inactive) | 95.2% | -0.571 (inactive) | -1.9e-05 (inactive) | 0.00678 (inactive) | -2.52% (inactive) | -11.8% (inactive)
CS(=O)(=O)N(CC(=O)O)c1cccc(Cl)c1 | 358 | 9.8% (inactive) | -14.9% (inactive) | 106% | -49% (inactive) | 121% | -0.544 (inactive) | -0.00014 (inactive) | 0.00338 (inactive) | -12.6% (inactive) | -6.52% (inactive)
O=C1c2ccccc2C(=O)N1Cc1nc2ccccc2c(=O)n1CCN1CCOCC1 | 383 | -10.3% (inactive) | -11.3% (inactive) | 85.7% | -48.6% (inactive) | 160% | -0.521 (inactive) | 1.6e-05 (inactive) | 0.0047 (inactive) | 14.9% (inactive) | 12.8% (inactive)
COC(=O)c1cnn2c(C(F)(F)F)cc(-c3ccco3)nc12 | 246 | 0.2% (inactive) | 38.2% (inactive) | 75.8% | 42.4% (inactive) | 72.5% | -0.276 (inactive) | -8.1e-06 (inactive) | 0.00336 (inactive) | 8.92% (inactive) | 9.22% (inactive)
CCS(=O)(=O)c1ccc(S(=O)(=O)CC)s1 | 412 | -5.5% (inactive) | 25.8% (inactive) | 61.1% | 10.5% (inactive) | 82.3% | -0.584 (inactive) | -4.4e-05 (inactive) | 0.00846 (inactive) | 6.99% (inactive) | 17.4% (inactive)
NC(=O)c1sc2nc(N3CCCCC3)c3c(c2c1N)CCCC3 | 369 | 8.4% (inactive) | -12.2% (inactive) | 118% | 26.5% (inactive) | 111% | 1.5e-14 (active) | 0 (inactive) | 0.00601 (inactive) | 1.9% (inactive) | 10.7% (inactive)
COc1cc2[nH]c(=O)n(CCC(=O)N3CCc4ccccc4C3)c(=O)c2cc1OC | 452 | -20.3% (inactive) | 6.9% (inactive) | 94.4% | -83.3% (inactive) | 108% | -0.15 (inactive) | -9.5e-06 (inactive) | 0.00747 (inactive) | 14.4% (inactive) | -15.8% (inactive)
C=C(c1cccc2ccccc12)P(=O)(O)O | 429 | 11.9% (inactive) | 18.4% (inactive) | 92.8% | 18.6% (inactive) | 99.8% | -0.493 (inactive) | -0.000279 (inactive) | 0.00428 (inactive) | 17.7% (inactive) | 22.1% (inactive)
O=S1(=O)Nc2c(ccc3cccnc23)-c2ccccc21 | 318 | 77.8% (active) | -31.5% (inactive) | 50.8% | 47.4% (inactive) | 94.2% | -0.465 (inactive) | -0.000334 (inactive) | 0.00395 (inactive) | -4.82% (inactive) | -17.5% (inactive)
N#CC1=C(N)SC(N)=C(C#N)C1CCc1ccccc1 | 300 | -3.2% (inactive) | -16.8% (inactive) | 83% | -171% (inactive) | 104% | -0.543 (inactive) | -2e-06 (inactive) | 0.00612 (inactive) | 18% (inactive) | 26.3% (inactive)
